HCV NS3 hel inh – inhibitors of HCV NS3 helicase, primary screen, biochemical, Cy5 molecular beacon fluorescence. 290,000 compounds, 0.56% hits. NS3 helicase DNA unwinding. Hepatitis C virus NS3 helicase. inhibition, % at 10.9 µM;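 active = inhibition above the mean of all tested compounds plus 3 SD, set per campaign, cut at about 35% in these data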;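 note: 0% = DMSO wells and 100% = thioflavine S control wells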
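Compound dosing – single dose, 10.9 µM nominal final, DMSO 0.8% final · System – NS3 helicase fragment of HCV · Buffer or medium – MOPS pH 6.5, MgCl2, DTT, Tween20, BSA · Signal – Cy5 beacon fluorescence read at start and 1 h · Also added – annealed dual-labelled DNA beacon duplex, ATP-started · Schedule – 1 h at 25 °C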
FGF22 binding-1 – binders of human FGF22 protein, primary screen, FGF22 synaptogenesis inhibitor project, biophysical, thermal shift, single point; Fibroblast growth factor 22 (Homo sapiens), Q9HCT0; recombinant FGF22 thermal shift, SYPRO orange fluorescence; percent of sucrose octasulfate shift, DMSO zero; activity (Tm shift, normalised), % at 9.99 µM; 340,000 compounds, 1.5% hits; AID 651658, 2012;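 active = mean Tm shift, scaled 0 neutral to 100 positive control, at about 1.3% or above, every replicate too, limit read from the data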
Target sequence (Q9HCT0 whole entry, looked up): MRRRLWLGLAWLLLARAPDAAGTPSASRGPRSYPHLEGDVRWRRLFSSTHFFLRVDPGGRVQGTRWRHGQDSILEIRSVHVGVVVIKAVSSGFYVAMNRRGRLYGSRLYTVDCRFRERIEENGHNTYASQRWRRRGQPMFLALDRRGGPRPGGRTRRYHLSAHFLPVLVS
ZTA DNA inh – ZTA (EBV) inhibition in EBNA-1 counter-screen | ZTA-DNA binding, fluorescence polarization | 320,000 compounds, 0.15% hits | P03206 | inhibition, % at 11 µM; in the data active = inhibition above about 33%
Target sequence (P03206 whole entry, looked up): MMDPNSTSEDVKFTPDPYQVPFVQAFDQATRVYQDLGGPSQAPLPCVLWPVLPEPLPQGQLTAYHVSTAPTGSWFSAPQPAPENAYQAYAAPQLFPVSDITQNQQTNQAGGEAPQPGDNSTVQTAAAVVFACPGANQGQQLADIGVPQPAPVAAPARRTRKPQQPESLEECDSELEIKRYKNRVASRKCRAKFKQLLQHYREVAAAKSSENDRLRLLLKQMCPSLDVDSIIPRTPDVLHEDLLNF
EBNA-1 inhibitor – EBNA-1 DNA-binding inhibitors, primary screen, biochemical, fluorescence polarization; AID 1950, 2009; inhibition, % at 14.8 µM; 300,000 compounds, 0.34% hits; in the data active = inhibition above about 28%
NR3A LBD binder – binders of NR3A ligand-binding domain, primary screen, biophysical, differential scanning fluorimetry, uHTS; NR3A LBD differential scanning fluorimetry, Tm shift; 0% = protein alone, 100% = glycine-bound protein; Glutamate receptor ionotropic, NMDA 3A (GRIN3A) ligand-binding domain; 340,000 compounds, 2.5% hits; AID 1259313, 2017; Tm shift relative to glycine control, % at 25 µM;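 active = melting temperature shift of at least 10% of the positive control shift, at one fixed dose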
FID counter – compounds displacing fluorescent DNA intercalator, primary screen, artefact control for HCV NS3 helicase inhibitor project, biochemical, FID fluorescence; 290,000 compounds, 0.17% hits; DNA fluorescent intercalator displacement; inhibition, % at 7.9 µM; in the data active = inhibition above about 37%;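 note: 0% = vehicle and 100% = reference compound; higher means more ethidium bromide displaced from hairpin DNA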
Zta DNA confirm – EBV Zta binding to ZRE DNA, inhibitors, confirmation, biochemical, fluorescence polarization, triplicate | 320 compounds, 30% hits | shares compounds with ZTA DNA inh | inhibition, % at 11.1 µM;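 active = mean inhibition across triplicate runs above the hit threshold derived for the original primary screen, cut at about 33% in these data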;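 note: 0% = Zta with DMSO and 100% = wells lacking Zta protein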
EBNA1 counter – EBNA-1 DNA-binding inhibition, counter-screen for ZTA inhibitor project, biochemical, fluorescence polarization | shares compounds with ZTA DNA inh | inhibition, % at 14.8 µM | 320 tested, under 10 active | AID 2362, 2010; call rule not given here
FGF22 binding-2 – binders of human FGF22 protein, dose response, FGF22 synaptogenesis inhibitor project, biophysical, thermal shift, cherry-pick retest. shares compounds with FGF22 binding-1. recombinant FGF22 thermal shift, SYPRO orange fluorescence. thermal shift activity, °C (ΔTm) at 38 µM. 1,000 compounds, 2% hits. AID 720646, 2013;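 active = fitted rise in melting shift crosses a set limit at or below the top valid dose tested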
TSA no protein – compound-only thermal shift signal without protein, dose response, artefact control for FGF22 binder project, biochemical, cherry-picked samples, RT-PCR instrument. AID 743019, 2013. shares compounds with FGF22 binding-1. compound-only SYPRO orange thermal shift counter-screen, no protein. AC50, µM (titrated, usually from 38 µM). 1,000 compounds, 2% hits;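 active = rising signal whose fitted curve reaches the 0.54 level within the top valid dose, showing a melting point, actives reach about 13 µM in these data; inactive = the rest, including activity in the opposite direction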; note: value is where the raw curve crosses a fixed level and not half-maximal
Starred values were filed as active, the others as inactive; i = inactive; / = no result shown; + = active, no number; ! = not confirmed by another sample; [ ] = remark or other dose. An excerpt weighted towards active compounds, which were near 3.6% of everything screened.

SMILES	HCV NS3 hel inh	FGF22 binding-1	ZTA DNA inh	EBNA-1 inhibitor	NR3A LBD binder	FID counter	Zta DNA confirm	EBNA1 counter	FGF22 binding-2	TSA no protein
Nc1cc(C(=O)OCC(=O)N2CCOCC2)ccc1Cl	-3	-1	2	-4	-5	-5	/	/	/	/
CCCCNC(=O)c1onc(CSc2ccc(C(C)C)cc2)c1C(=O)O	30	1.5*	15	11	-19	-19	/	/	-0.034	i
COc1ccc(/C=C/c2ccc3c(Br)ccc(O)c3n2)cc1	6	0	-11	3	4	-12	/	/	/	/
COc1ccc(Sc2nc3ccccc3n3c(C(F)(F)F)nnc23)cc1	0	/	47*	7	-1	-1	-4	-3	/	/
C/C=C\C=C\C(=O)N1CC2(CC(c3cccc(NC(=O)CC)c3)=NO2)C[C@H]1C(N)=O (some centres not stated)	/	0	35*	6	-1	/	9	5	/	/
C#CCOCCOCCOCCNc1nc(N2CCN(C(=O)CCCCCCCCCCNC(=O)[C@H](CCCCN)n3cc(C)nn3)CC2)nc(N2CCN(C(=O)CCCCCCCCCCNC(=O)[C@H](CCCN=C(N)N)n3cc(C[C@@H](C)CC)nn3)CC2)n1	/	/	51*	-2	-8	/	47*	-3	/	/
CCOc1ccc(NC(=O)CSc2nnc(Cn3cnc([N+](=O)[O-])n3)n2C)cc1	1	/	-2	1	-4	7	/	/	/	/
c1coc(-c2nnc(-c3ccco3)nn2)c1	35	0	37*	5	-2	-2	33*	-8	/	/
NS(=O)(=O)c1ccc(NC(=O)c2cccc(N3C(=O)c4ccccc4C3=O)c2)cc1	-59	0	61*	-2	-1	-5	58*	-1	/	/
N#C/C(=C(/O)COC(=O)c1ccc(O)cc1)c1nc2ccccc2[nH]1	-3	0	-4	-9	-2	-9	/	/	/	/
C[C@@H]1CN([C@H](C)CO)C(=O)c2cc(NC(=O)Nc3ccc(C(F)(F)F)cc3)ccc2O[C@@H]1CN(C)Cc1ccc(C(=O)O)cc1	/	1.4*	/	/	/	/	/	/	-0.1[42 µM]	i
Cc1nn(CCOc2ccccc2Cl)c(C)c1[N+](=O)[O-]	-15	1.7*	12	1	1	-5	/	/	-0.008	i
COc1cc(C)c2c(c1C=O)Oc1c(c(C)c(O)c3c1C(O)OC3=O)OC2=O (configuration not stated)	30	2.1*	67*	-5	-4	-20	63*	11	0.067	i
C=CCn1c(=O)/c(=C\c2ccsc2)s/c1=C(/C#N)C(=O)NCCN1CCOCC1	-33	/	5	4	2	0	/	/	/	/
Cc1noc(C)c1S(=O)(=O)Nc1ccc2c(c1)C(=O)N([C@H](C)CO)C[C@H](C)[C@H](CN(C)CC1CCCCC1)O2	/	0	/	/	/	/	/	/	/	/
C[C@@H]1CN([C@H](C)CO)C(=O)Cc2cc(NS(=O)(=O)c3cn(C)cn3)ccc2O[C@@H]1CN(C)S(C)(=O)=O	/	0	/	/	/	/	/	/	/	/
C/C=C/c1ccc([C@@H]2[C@H](C#N)N(C(=O)CN3CCOCC3)[C@H]2CO)cc1	/	2.3*	/	/	/	/	/	/	0.16[42 µM]	i
C[C@@H]1CCCCO[C@H](CN(C)CC2CCCCC2)[C@H](C)CN([C@@H](C)CO)C(=O)c2cc(NC(=O)Nc3ccc(C(F)(F)F)cc3)ccc2O1	/	-1	/	/	/	/	/	/	/	/
CC1=[N+](C)c2ccc3ccccc3c2C1(C)C	-20	0	+	1	-1	-2	69*	18	/	/
CCC(=O)N1CCCCN2[C@H](CO)[C@@H](c3ccc(C#Cc4ccccc4F)cc3)[C@H]2C1	/	1.5*	/	/	/	/	/	/	0.044[42 µM]	i
COc1cc(N2N=C(c3ccccc3)CC2c2ccccc2)c(C=O)cc1C=O (configuration not stated)	2	0	-5	3	-1	1	/	/	/	/
CCc1ccc(C(=O)NCc2cnn(C)c2)s1	-15	3.2*	21	-1	-2	-4	/	/	0.2	i
CO[C@H]1CN(C)C(=O)c2cc(NS(C)(=O)=O)ccc2OC[C@@H](C)N(C(=O)C2CCC2)C[C@@H]1C	/	0	/	/	/	/	/	/	/	/
CCn1c(CSc2nnc(-c3ccncc3)n2CCOC)nc2cc(C(=O)O)ccc21	4	43	37*	5	0	-4	30	17	/	/
Cc1nnc(SCC(=O)Nc2ccccc2NC(=O)CSc2nnc(C)s2)s1	-1	/	-17	-17	-5	-4	/	/	/	/
SMILES	HCV NS3 hel inh	FGF22 binding-1	ZTA DNA inh	EBNA-1 inhibitor	NR3A LBD binder	FID counter	Zta DNA confirm	EBNA1 counter	FGF22 binding-2	TSA no protein
CC(C)(C)[S@@](=O)N1Cc2cc(C(=O)NCc3ccccc3F)nc(-c3cccc(-c4ccncc4)c3)c2[C@H]1CCO	/	1.9*	/	/	/	/	/	/	-0.14	i
C=CCNC(=O)c1c(N)n(-c2ccc3c(c2)OCO3)c2nc3ccccc3nc12	1	/	2	5	-4	-4	/	/	/	/
COc1ccc2nc(SCC(=O)Nc3cc(C)on3)c(C#N)cc2c1	6	0	50*	-6	1	-4	11	6	/	/
Oc1ccc(-c2nc3ccccc3s2)c(O)c1	-5	1.3*	6	-3	39*	6	/	/	0.22	i
Cc1cc(C)cc(Nc2nc(-c3ccc(S(=O)(=O)N4CCCC4)cc3)cs2)c1	-6	0	5	-7	4	-3	/	/	/	/
O=C(NNC(=O)c1cc2cc3ccccc3nc2s1)c1ccc(F)cc1	8	/	4	-11	1	2	/	/	/	/
O=C(CN1CCCC1)Nc1ccc(OC(F)(F)F)cc1	16	26*	11	-10	-1	11	/	/	0.11	i
COc1cc(/C=N/NC(=O)c2[nH]nc3c2CCc2ccccc2-3)ccc1O	-9	1.7*	6	-2	29*	-4	/	/	0.68	i
COc1cc(NC(=O)c2csc(N)n2)cc(C(=O)Nc2cccc(C(F)(F)F)c2)c1	/	1.6*!	41*	7	19*	/	6	-4	-0.085	11µM*

Assay outcomes as filed in PubChem.
